# From paper PMC6349029 (Bioorganic & medicinal chemistry letters, 2018)
# What was measured:
# TRPC4 = details: cited from earlier work
# [1] = test system: animal models of kidney disease; details: previously shown; cited from earlier work
# TRPC5 channel = target: T1, TRPC5 channel (Homo sapiens, UniProt Q9UL62); assay: TRPC5 % inhibition at single concentration, Syncropatch; type: cell-based; details: read-out: % inhibition at 3 μM, Table 3
# T1 sequence (Q9UL62 1-973): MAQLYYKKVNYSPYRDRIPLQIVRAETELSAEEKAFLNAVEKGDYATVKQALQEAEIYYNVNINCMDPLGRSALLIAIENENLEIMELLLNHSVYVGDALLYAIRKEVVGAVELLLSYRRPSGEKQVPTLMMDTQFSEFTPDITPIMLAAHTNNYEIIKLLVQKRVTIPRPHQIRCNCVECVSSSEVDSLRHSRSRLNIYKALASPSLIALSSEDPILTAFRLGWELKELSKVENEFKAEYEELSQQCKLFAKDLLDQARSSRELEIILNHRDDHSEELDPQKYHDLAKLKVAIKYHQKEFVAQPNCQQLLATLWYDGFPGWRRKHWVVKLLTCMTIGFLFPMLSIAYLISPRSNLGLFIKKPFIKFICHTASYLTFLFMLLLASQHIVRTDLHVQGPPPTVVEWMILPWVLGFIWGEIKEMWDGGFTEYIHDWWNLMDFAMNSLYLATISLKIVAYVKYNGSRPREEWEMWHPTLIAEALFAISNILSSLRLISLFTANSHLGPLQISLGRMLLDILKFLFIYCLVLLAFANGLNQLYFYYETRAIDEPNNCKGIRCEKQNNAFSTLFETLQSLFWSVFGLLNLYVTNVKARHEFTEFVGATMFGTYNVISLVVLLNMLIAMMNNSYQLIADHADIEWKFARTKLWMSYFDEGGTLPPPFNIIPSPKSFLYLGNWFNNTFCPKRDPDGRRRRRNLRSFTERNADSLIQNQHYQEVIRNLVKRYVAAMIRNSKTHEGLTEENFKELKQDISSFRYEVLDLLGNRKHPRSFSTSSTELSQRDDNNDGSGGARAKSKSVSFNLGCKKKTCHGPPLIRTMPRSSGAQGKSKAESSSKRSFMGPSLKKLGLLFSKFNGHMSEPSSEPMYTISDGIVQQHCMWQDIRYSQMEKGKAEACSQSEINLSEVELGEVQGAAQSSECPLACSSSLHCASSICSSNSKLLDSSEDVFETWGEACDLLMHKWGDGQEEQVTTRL
# Outline: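 Automated patch-clamp (Syncropatch) first-pass screen of TRPC5 channel block. Each test compound was run at one concentration (3 μM) in a single well. Values were normalised so that the furfuryl-amine reference analogue's inhibition at 3 μM equals 100%. A reference inhibitor and DMSO served as controls on every plate. Recordings came from at least one session over two assay plates.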
# TRPC6 = details: cited from earlier work
# kidney filter = details: in vivo animal model; cited from earlier work
inhibition at 3 µM (TRPC5 channel),SMILES,selectivity for TRPC5 over TRPC4 (TRPC4),activity in animal models of kidney disease [1],selectivity for TRPC5 over TRPC6 (TRPC6),protection of the kidney filter (kidney filter)
100%,c1ccc(Cn2c(NCc3ccco3)nc3ccccc32)cc1 [Compound 2],selective,active,selective,
167%,Fc1ccc(Cn2c(NCc3ccco3)nc3ccccc32)cc1 [Compound 6o],,,,
,Cc1cc(N2CCCCC2)nc2ccccc12 [ML204],,,,protect the kidney filter
